Blank lines part the entries; values can stand above or below the molecule they belong to. Activity calls are given as the source filed them. The rule behind the calls is not given here.
Tests used:
Leishmania amazonensis [1] = experiment: Antileishmanial activity against Leishmania amazonensis IFLA/BR/1967/PH8 promastigotes after 72 hrs by MTT assay; format: functional
Peritoneal macrophage = experiment: (§1) Cytotoxicity against mouse peritoneal macrophages after 72 hrs by MTT assay; format: cell-based; conditions: peritoneal macrophage, 72 h
Leishmania amazonensis [2] = experiment: Induction of DNA damage in Leishmania amazonensis IFLA/BR/1967/PH8 promastigotes at 5 to 10 uM after 24 hrs by TUNEL assay; format: functional
Procedure, shortened: (§2)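 Exponential-phase WT promastigotes (1x10^7 cells/mL) cultured 24 h at 25 °C; DNA fragmentation detected by TUNEL with DAPI counterstain, fluorescence microscopy at 100X.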

Leishmania amazonensis [3] = experiment: Induction of lipid inclusions in Leishmania amazonensis IFLA/BR/1967/PH8 promastigotes at 5 uM after 24 hrs by Nile Red satining-based spectrofluorometric analysis; format: functional
Procedure, shortened: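 WT exponential-phase promastigotes (1x10^7 cells/mL) cultured 24 h at 25 °C, stained with Nile Red, fluorescence read spectrofluorometrically versus untreated; three experiments in triplicate.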

Leishmania amazonensis [4] = experiment: Induction of plasma membrane permeability in Leishmania amazonensis IFLA/BR/1967/PH8 promastigotes form assessed as increase in fluorescence intensity at 20 uM after 24 hrs by PI staining-based spectrofluorometric analysis; format: functional
Procedure, shortened: (§3)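 Exponential WT promastigotes (1x10^7 cells/mL) treated 24 h at 25 °C; washed, PI 1.0 µg/mL 15 min dark at room temperature; fluorescence 540/600 nm as % increase over untreated; heat-killed cells (65 °C, 10 min) as positive control; three independent experiments.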

Leishmania amazonensis [5] = experiment: Antileishmanial activity against Leishmania amazonensis IFLA/BR/1967/PH8 promastigotes at 2.5 to 20 uM incubated for 72 hrs followed by compound washout measured after 72 hrs by Neubauer chamber method; format: functional
Procedure, shortened: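 WT promastigotes exposed 72 h at 25 °C and counted; centrifuged, washed twice in PBS, adjusted to 10x10^6 cells/mL in drug-free Warren's medium + 10% serum; after 72 h at 25 °C viable cells counted in Neubauer chamber; three independent experiments in duplicate.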

Leishmania amazonensis [6] = experiment: Induction of morphological changes in Leishmania amazonensis IFLA/BR/1967/PH8 promastigotes assessed as rounded cell body at 2.5 to 20 uM after 24 hrs by Giemsa staining-based microscopic analysis; format: functional
Procedure, shortened: (§4)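 Exponential-phase promastigotes (1x10^7 cells/mL) treated 24 h at 25 °C; harvested, resuspended in PBS, smeared, ethanol-fixed, Giemsa-stained and examined by light microscopy.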

Leishmania amazonensis [7] = experiment: Induction of morphological changes in Leishmania amazonensis IFLA/BR/1967/PH8 promastigotes assessed as altered parasite shape at 2.5 to 20 uM after 24 hrs by Giemsa staining-based microscopic analysis; format: functional; procedure, shortened: as §4
Leishmania amazonensis [8] = experiment: Induction of autophagy in Leishmania amazonensis IFLA/BR/1967/PH8 promastigotes at 2.5 to 10 uM after 24 hrs by MDC staining-based fluorometric analysis; format: functional
Procedure, shortened: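 Exponential WT promastigotes (1x10^7 cells/mL) treated 24 h at 25 °C; washed, adjusted to 10x10^6 cells/mL, 100 µM monodansylcadaverine 1 h dark at 25 °C; fluorescence 335/460 nm versus untreated; three independent experiments.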

Leishmania amazonensis [9] = experiment: Induction of lipid inclusions in Leishmania amazonensis IFLA/BR/1967/PH8 promastigotes at 2.5 uM after 24 hrs by Nile Red satining-based spectrofluorometric analysis; format: functional
Procedure, shortened: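 WT (PH8) promastigotes at 1x10^7 cells/mL in exponential phase, cultured 24 h at 25 °C with or without 2.5–20.0 µM. Parasites incubated with Nile Red, then fluorescence measured spectrofluorometrically. Reported as arbitrary fluorescence units versus untreated parasites, mean of three experiments run in triplicate.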

Leishmania amazonensis [10] = experiment: Induction of morphological changes in Leishmania amazonensis IFLA/BR/1967/PH8 promastigotes assessed as parasite size reduction at 2.5 to 20 uM after 24 hrs by Giemsa staining-based microscopic analysis; format: functional; procedure, shortened: as §4
Leishmania amazonensis [11] = experiment: Induction of plasma membrane permeability in Leishmania amazonensis IFLA/BR/1967/PH8 promastigotes form assessed as increase in fluorescence intensity at 2.5 to 10 uM after 24 hrs by PI staining-based spectrofluorometric analysis; format: functional; procedure, shortened: as §3
Leishmania amazonensis [12] = experiment: Induction of apoptosis in Leishmania amazonensis IFLA/BR/1967/PH8 promastigotes assessed as early apoptotic population at 44 uM after 24 hrs by Annexin V-FITC/PI staining based flow cytometric analysis (reference value: 5.29%); format: functional
Procedure, shortened: (§5)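 Exponential-phase WT promastigotes (1x10^7 cells/mL) cultured 24 h at 25 °C; stained annexin V-FITC plus PI, flow cytometry with 10,000 events gated on parasites; quadrant percentages; three independent experiments.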

[13] = Selectivity index, ratio of CC50 for mouse peritoneal macrophages to IC50 for Leishmania amazonensis IFLA/BR/1967/PH8 amastigotes
Procedure, shortened: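 SI = CC50 for mouse peritoneal macrophages / amastigote IC50. […] IC50: WT-infected macrophages treated with 0.78–100.0 µM in sterile water; burden scored by counting amastigotes and infected/uninfected cells in at least 200 macrophages. Three experiments in duplicate.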

Leishmania amazonensis [14] = experiment: Antileishmanial activity against Leishmania amazonensis WHOM/BR/75/Josefa amastigotes transfected with green fluorescent protein infected in murine macrophages after 72 hrs by fluorometric analysis; format: functional
Procedure, shortened: (§6)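 Infected murine macrophages treated 0.78-100.0 µM for 72 h; fluorescence read at 540/600 nm for RFP parasites (PH8) and 485/528 nm for GFP parasites (Josefa strain); IC50 from three independent experiments in duplicate.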

Leishmania amazonensis [15] = experiment: Antileishmanial activity against Leishmania amazonensis IFLA/BR/1967/PH8 amastigotes infected in murine macrophages after 72 hrs by fluorometric analysis; format: functional; conditions: IFLA/BR/1967/PH8, 72 h
Leishmania amazonensis [16] = experiment: Antileishmanial activity against Leishmania amazonensis WHOM/BR/75/Josefa promastigotes transfected with green fluorescent protein after 72 hrs by MTT assay; format: functional
Leishmania amazonensis [17] = experiment: Induction of DNA damage in Leishmania amazonensis IFLA/BR/1967/PH8 promastigotes at 22 uM after 24 hrs by TUNEL assay; format: functional; procedure, shortened: as §2
[18] = as §1; format: cell-based, Peritoneal macrophage; conditions: peritoneal macrophages
Leishmania amazonensis [19] = experiment: Antileishmanial activity against Leishmania amazonensis IFLA/BR/1967/PH8 promastigotes transfected with red fluorescent protein after 72 hrs by MTT assay; format: functional; conditions: IFLA/BR/1967/PH8, 72 h
[20] = Selectivity index, ratio of CC50 for mouse peritoneal macrophages to IC50 for Leishmania amazonensis IFLA/BR/1967/PH8 amastigotes transfected with red fluorescent protein
Procedure, shortened: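 SI = CC50 for mouse peritoneal macrophages / RFP amastigote IC50. […] IC50: macrophages infected with RFP-expressing PH8 parasites, treated with 0.78–100.0 µM for 72 h; fluorescence read at 540 nm excitation/600 nm emission. Three experiments in duplicate.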

Leishmania amazonensis [21] = experiment: Induction of ROS accumulation in Leishmania amazonensis IFLA/BR/1967/PH8 promastigotes at 22 uM after 72 hrs by H2DCFDA staining-based fluorometric analysis relative to control; format: functional
Procedure, shortened: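 WT exponential-phase promastigotes treated at 25 °C; adjusted to 2x10^7 cells in PBS, loaded with H2DCFDA 30 min dark at room temperature; fluorescence 485/528 nm versus untreated; three independent experiments.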

Leishmania amazonensis [22] = experiment: Antileishmanial activity against Leishmania amazonensis IFLA/BR/1967/PH8 amastigotes transfected with red fluorescent protein infected in murine macrophages after 72 hrs by fluorometric analysis; format: functional; conditions: IFLA/BR/1967/PH8, 72 h; procedure, shortened: as §6
[23] = Selectivity index, ratio of CC50 for mouse peritoneal macrophages to IC50 for Leishmania amazonensis WHOM/BR/75/Josefa amastigotes transfected with green fluorescent protein
Procedure, shortened: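 SI = CC50 for mouse peritoneal macrophages / GFP amastigote IC50. […] IC50: macrophages infected with GFP-expressing Josefa-strain parasites, treated with 0.78–100.0 µM for 72 h; fluorescence read at 485 nm excitation/528 nm emission. Three experiments in duplicate.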

Leishmania amazonensis [24] = experiment: Induction of apoptosis in Leishmania amazonensis IFLA/BR/1967/PH8 promastigotes assessed as necrotic population at 44 uM after 24 hrs by Annexin V-FITC/PI staining based flow cytometric analysis (reference value: 0.03%); format: functional; procedure, shortened: as §5
Leishmania amazonensis [25] = experiment: Induction of apoptosis in Leishmania amazonensis IFLA/BR/1967/PH8 promastigotes assessed as late apoptotic population at 44 uM after 24 hrs by Annexin V-FITC/PI staining based flow cytometric analysis (reference value: 2.62%); format: functional; procedure, shortened: as §5
[26] = Leishmania amazonensis, IFLA/BR/1967/PH8, 72 h

SMILES: CCCCCCCCCCn1cc(CO)[n+](CCC)n1 [listing 1 of 2 here]
IC50 (Leishmania amazonensis [1]): 0.7 µM
CC50 (Peritoneal macrophage): 3.9 µM

SMILES: CCCCCCCCCCn1cc(CO)[n+](CCC)n1 [listing 2 of 2 here]
IC50 (Leishmania amazonensis [1]; [26]): 0.73 µM
CC50 (Peritoneal macrophage): 4.6 µM

SMILES: CCCCCCCCCCn1cc(CO)[n+](C)n1 [listing 1 of 2 here]
Activity (Leishmania amazonensis [2]): Active
Activity (Leishmania amazonensis [3]): inactive
Activity (Leishmania amazonensis [4]): Active
Activity (Leishmania amazonensis [5]): Active
Activity (Leishmania amazonensis [6]): Active
Activity (Leishmania amazonensis [7]): Active
Activity (Leishmania amazonensis [8]): inactive
Activity (Leishmania amazonensis [9]): inactive
Activity (Leishmania amazonensis [10]): Active
Activity (Leishmania amazonensis [11]): inactive

SMILES: CCCCn1cc(CO)[n+](C)n1
IC50 (Leishmania amazonensis [1]; [26]): > 100 µM

SMILES: CCCCCCn1cc(CO)[n+](C)n1
IC50 (Leishmania amazonensis [1]; [26]): > 100 µM

SMILES: CCCCCCCCCCn1cc(CO)[n+](C)n1 [listing 2 of 2 here]
IC50 (Leishmania amazonensis [1]): 14.3 µM

IC50 (Leishmania amazonensis [14]): 6.6 µM
IC50 (Leishmania amazonensis [15]): 4.2 µM
IC50 (Leishmania amazonensis [22]): 12.7 µM
SMILES: CCCCCCCCCCCCCCCCOP(=O)([O-])OCC[N+](C)(C)C [MILTEFOSINE]
Activity (Leishmania amazonensis [12]): 53.22%
IC50 (Leishmania amazonensis [1]; [26]): 22 µM
Ratio CC50/IC50 [13]: 34.2
IC50 (Leishmania amazonensis [16]): 13.2 µM
Activity (Leishmania amazonensis [17]): Active
CC50 at 72 h [18]: 144 µM
IC50 (Leishmania amazonensis [19]): 18.9 µM
Ratio CC50/IC50 [20]: 11.3
Activity (Leishmania amazonensis [21]): 66.7%
Ratio CC50/IC50 [23]: 21.7
Activity (Leishmania amazonensis [24]): 7.15%
Activity (Leishmania amazonensis [25]): 12.23%

SMILES: CCCCCCn1cc(CO)[n+](CCC)n1
IC50 (Leishmania amazonensis [1]; [26]): > 100 µM

SMILES: CCCCn1cc(CO)[n+](CCC)n1
IC50 (Leishmania amazonensis [1]; [26]): > 100 µM

Source: ChEMBL document CHEMBL4033653, “Effect of 1,2,3-triazole salts, non-classical bioisosteres of miltefosine, on Leishmania amazonensis” (Bioorg Med Chem, 2017)
